Source: PubChem (several laboratories)
CYP2C19 inh: blocks human cytochrome P450 2C19 | inhibition, % at 5 µM | CYP2C19 Supersomes, luciferin-H EGE luminescence, 30 min | AID 778 | P33261 | 21% of 96,000 active;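 active = CYP2C19 inhibition above a set limit at 5 µM in the primary screen, cut at about 50% in these data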;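 note: plate controls were negative control wells for no effect and 2.5 mM tranylcypromine positive control for full effect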
CYP2C9 act: activators of human CYP2C9; 1.4% of 96,000 active; P11712; recombinant CYP2C9, luciferin-H conversion, luminescence; active compounds read high; factor 1 = untreated enzyme, 0 = blocked; activation factor at 5 µM;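 active = activation factor of 2 or more for CYP2C9 at a 5 µM dose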;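 note: 0 = sulfaphenazole-blocked wells and 1 = vehicle-only wells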
CYP2C9 inhib: blocks human cytochrome P450 2C9. CYP2C9 Supersomes, luciferin-H conversion, luminescence. inhibition, % at 5 µM. 20% of 96,000 active;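 active = blocking of liver enzyme CYP2C9 beyond about 50% at 5 µM, limit read from the data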
HIV Rev-RRE inh: HIV Rev-RRE protein-RNA interaction inhibition; P05866; Rev peptide-RRE RNA binding, FRET; inhibition, % at 8 µM; 0.79% of 97,000 active; AID 704;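 active = inhibition above the screen-wide mean plus 3 SD, cut at about 35% in these data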;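 note: 0% = median DMSO wells and 100% = median Neomycin B control wells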
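Assay system: Labelled RRE RNA duplex and labelled Rev peptide | Times: 5 min preincubation and 15 min binding, 25 °C | Detection: FRET, ex 480 nm, em 540 and 671 nm | Evaluation: % inhibition of FRET ratio versus controls | Benchmarks: DMSO wells as 0% and neomycin B wells as 100% inhibition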
Cav32 inh: blocks human Cav3.2 T-type calcium channel; O95180; Cav3.2-expressing cells, Fluo-4 calcium fluorescence FDSS; active compounds read low; B-score at 10 µM; 4% of 100,000 active; AID 449739;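 active = single-dose well whose peak fluorescence ratio is a statistical outlier from its plate by either plate-standardised score or position-corrected B-score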
CYP2C19 act: cytochrome P450 2C19 (human) activation; recombinant CYP2C19, luciferin-H EGE luminescence; active compounds read high; 0 = fully inhibited enzyme, 1 = untreated enzyme; activation factor at 5 µM; 96,000 tested, under 10 active; AID 1025;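 active = activation factor of at least 2 at 5 µM in the primary screen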;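 note: 0 = wells with 2.5 mM tranylcypromine and 1 = vehicle-only wells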
Starred values were filed as active, the others as inactive; x = no result given; [ ] = dose if it differs, or a comment. Most compounds without a hit are left out; they make up all but 27% or so of the library.

SMILES | CYP2C19 inh | CYP2C9 act | CYP2C9 inhib | HIV Rev-RRE inh | Cav32 inh | CYP2C19 act
COc1ccc(C2/C=C\CN(C(=O)C3CC3)CC(=O)N2Cc2ccc(F)cc2)cc1 (stereo not given) | x | x | x | x | 0.293 | x
CCn1c(-c2ccc(N)cc2)nc2ccccc21 | 21.7 | 1.1 | -8.2 | 4.2 | 0.07 | 0.8
COc1ccccc1N=c1oc2c(OC)cccc2cc1C(=O)NCc1ccco1 | 65.8* | 0.4 | 61.5* | -1.2 | -3.47 | 0.3
CC(=O)c1ccc(NC(=O)C2CCC(C)NC2=O)cc1 (stereo not given) | -6.2 | 1.1 | -6.8 | 9.2 | x | 1.1
O=C(CSc1ncnc2sc3c(c12)CCCC3)c1ccccc1 | x | x | x | 4.1 | -0.474 | x
Cn1c(=O)[nH]c(=O)c2c1nc(CN1CCN(c3cccc(Cl)c3)CC1)n2Cc1ccccc1Cl | 2.2 | 0.3 | 73.4* | x | -0.433 | 1
CC(C)c1nnc(NC(=O)CCC(=O)NC2CCCCCCC2)s1 | 5.0 | 0.7 | 25.5 | 8.0 | 0.0126 | 0.9
COC(=O)c1ccc(/C(O)=C(\C#N)c2nc3ccccc3s2)cc1 | 3.1 | 0.4 | 58.3* | 7.8 | -2.83 | 1
C=CCSc1nnc(NC(=O)c2ccc(Cl)nc2)s1 | 26.2 | 0.6 | 42.0 | 9.6 | 0.224 | 0.7
Cc1cc(O)ccc1Nc1nc(-c2sc(N)nc2C)cs1 | 3.7 | 1 | 1.9 | 5.1 | 0.902 | 1
CCOc1ccccc1OCCOc1ccccc1CC | 30.4 | 1 | 1.8 | 16.8 | -0.276 | 0.7
CCCCC(C)n1[nH]c(=O)cc1N (stereo not given) | -1.9 | 0.9 | 7.1 | 4.7 | 0.753 | 1
COC(=O)C1=C(C(=O)OC)SC2(S1)C(C(=O)OC)=C(C(=O)OC)SC1=C2c2cc(C)cc(C)c2NC1(C)C | 67.3* | 0.2 | 78.6* | 4.7 | 0.0412 | 0.3
Cc1cc(NC(=O)c2cncc(Br)c2)n(-c2ccccn2)n1 | 4.5 | 1.6 | -58.6 | 7.0 | x | 1
CC1Cc2ccccc2N1Cc1nc2cc(C(F)(F)F)ccc2c(=O)[nH]1 (stereo not given) | 42.7 | 0.5 | 50.9* | 1.3 | -1.09 | 0.6
COc1cccc(-c2[nH]nc3c2C(c2ccc(C)o2)C(C#N)=C(N)O3)c1 (stereo not given) | 21.3 | 0.8 | 20.5 | 3.6 | 1.14 | 0.8
O=C(CCC1COc2ccccc2O1)NCc1ccccc1 (stereo not given) | 59.3* | 0.7 | 31.8 | 8.2 | -0.345 | 0.4
COC(=O)c1ccc(NC(=O)CSc2nc3ccccc3c(=O)[nH]2)cc1 | 36.8 | 0.5 | 46.8 | 8.7 | 0.537 | 0.6
CC(=O)c1c(N)c(C#N)c(C)n1-c1ccc(Br)cc1 | 94.2* | 1 | 3.6 | 1.7 | -0.767 | 0.1
CC(C)c1ccc(NC(=O)N(CCc2nc3ccccc3[nH]2)C2CCCC2)cc1 | 6.3 | 0.7 | 34.5 | 11.4 | -6.57* | 0.9
COc1ccc(C(=O)OCCc2ccc(O)cc2)cc1 | x | x | x | x | -0.996 | x
CCCc1cc(C(=O)OC)c(NC(=O)c2cc(C)on2)s1 | x | x | x | 16.4 | 0.0404 | x
Cc1c(Cl)cccc1-n1nnnc1-c1cccs1 | 95.8* | 0.7 | 26.5 | x | -0.246 | 0
Cc1cc2ncn(-c3ncnc4sc(C)c(C)c34)c2cc1C | 91.4* | 0.2 | 83.2* | 10.2 | x | 0.1
Nc1c(C(=O)C2CC2)sc2nc(-c3cccs3)cc(C(F)(F)F)c12 | 15.2 | 0.7 | 32.5 | 107.3*[fluorescence artefact?] | -7.93* | 0.8
SMILES | CYP2C19 inh | CYP2C9 act | CYP2C9 inhib | HIV Rev-RRE inh | Cav32 inh | CYP2C19 act
CN1CCN(CC(=O)O)CC1 | 8.5 | 0.5 | 54.5* | 6.9 | 0.095 | 0.9
COC(=O)c1ccc(-c2ccc(OC)c([C@H]3[C@H]4C=CC[C@@H](C)[C@@H]4C(=O)N3Cc3ccccc3)c2)cc1 | x | x | x | x | -2.55 | x
Cn1c(OCc2ccc3c(c2)OCO3)nc2c1c(=O)n(Cc1cccc(Cl)c1)c(=O)n2C | x | x | x | 12.4 | -0.778 | x
CCOC(=O)CNC(=O)CSc1nnnn1-c1ccc(C)c(C)c1 | 17.2 | 2.6* | -162.8 | 5.2 | 1.26 | 0.8
CC1=C(C(=O)OC(C)C)C(c2c[nH]c3ccccc23)n2ncnc2N1 (stereo not given) | 60.7* | 0.8 | 21.3 | 3.9 | -0.58 | 0.4
CNC(=O)NC(=O)COC(=O)CCCOc1ccc(OC)cc1 | 13.2 | 0.8 | 22.8 | -2.2 | 0.279 | 0.9
CCS(=O)(=O)c1ccc2c(c1)N(S(C)(=O)=O)CC(C(=O)NCc1ccccc1OC)O2 (stereo not given) | 16.8 | 0.4 | 62.3* | 5.5 | 0.468 | 0.8
Cc1ccc(/C=N/NC(=O)c2cccs2)cc1[N+](=O)[O-] | 15.0 | 0.6 | 38.3 | 0.8 | x | 0.8
Cn1c(Cl)c(/C=N/OC(=O)c2ccccc2Cl)c2ccccc21 | -11.1 | 1.3 | -29.4 | 6.5 | -3.98 | 1.1
COc1ccc(-c2[nH]ncc2/C=C(/C#N)C(=O)NC2CCCCC2)cc1 | 36.0 | 0.5 | 45.2 | 7.8 | -0.256 | 0.6
COc1cccc(C2=NO[C@@H]3C(=O)N(Cc4ccccc4)C(=O)[C@H]23)c1OC | 97.2* | 0.1 | 88.4* | 6.0 | -0.432 | 0
Cn1c(=O)c2cc(S(=O)(=O)N3CCOCC3)ccc2n(C)c1=O | -15.5 | 1.2 | -24.7 | 5.5 | -0.0352 | 1.2
CC(C)(C)[C@H]1C=C(C(N)=O)O[C@@H](OCCCCO)C1 | x | x | x | x | 0.349 | x
O=C(Cn1nnc(-c2cccc(C(F)(F)F)c2)n1)N1CCCCCC1 | 56.8* | 4.2* | -324.8 | 11.5 | x | 0.4
Cc1cc(Cl)ccc1OC(C)C(=O)Nc1ccc(S(=O)(=O)Nc2cnc3ccccc3n2)cc1 (stereo not given) | -4.3 | 0.1 | 87.8* | 4.9 | -2.58 | 1
O=C(NCc1ccco1)C(c1ccc(F)cc1)N(CC1CCCO1)C(=O)Cn1nnc2ccccc21 (stereo not given) | 33.1 | 0.7 | 27.6 | 5.1 | -4.91* | 0.7
CCOc1cc(S(=O)(=O)NCCc2cccc(C)c2)c(OCC)cc1-n1cnnn1 | 35.5 | 0.2 | 80.4* | 9.5 | -2.53 | 0.6
O=C(OCc1ccccc1)N1CCOCCOCCN(C(=O)OCc2ccccc2)CCOCCOCC1 | 27.3 | 0.2 | 83.6* | 6.5 | -2.01 | 0.7
COc1ccc(S(=O)(=O)Nc2ccccc2C(F)(F)F)cc1 | 78.2* | 0.8 | 21.4 | 1.0 | -1.23 | 0.2
Cn1c(=O)c(=O)n(C)c2cc(S(=O)(=O)N3CCN(Cc4ccccc4)CC3)ccc21 | -2.1 | 0.5 | 51.4* | 2.7 | x | 1
